Blank lines part the entries; values can stand above or below the compound they belong to. The source made the active and inactive calls. No cut-off for these calls is given here.
Experiments:
[1] = molecular target: T1, Low molecular weight phosphotyrosine protein phosphatase (Homo sapiens, UniProt P24666); assay: Inhibition of recombinant human LMPTP-A using OMFP or pNPP as substrate by fluorescence assay
T1 sequence (P24666 whole entry): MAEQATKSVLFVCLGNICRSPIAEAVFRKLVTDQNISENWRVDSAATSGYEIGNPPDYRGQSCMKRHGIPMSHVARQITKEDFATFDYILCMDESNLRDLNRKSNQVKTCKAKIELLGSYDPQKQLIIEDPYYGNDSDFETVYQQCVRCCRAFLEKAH
Summary of the method: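 Recombinant human LMPTP-A in 50 mM Bis-Tris pH 6.0, 1 mM DTT, 0.01% Triton X-100, 37°C. With OMFP, fluorescence followed continuously (ex 485/em 525 nm). With pNPP, reaction stopped with 2 volumes 1 M NaOH and absorbance read at 405 nm. IC50 from inhibitor concentration vs % enzyme activity plots; n=4 unless otherwise noted.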

[2] = Volume of distribution in C57BL/6 mouse at 2 mg/kg, iv measured upto 24 hrs by LC-MS/MS analysis; assay type: ADME, organism-based; settings: in vivo
[3] = Cmax in C57BL/6 mouse at 10 mg/kg, po measured upto 24 hrs by LC-MS/MS analysis; assay type: ADME, organism-based; parameters: route oral, dose 10 mg/kg, time <=24; settings: in vivo
[4] = AUC in C57BL/6 mouse at 10 mg/kg, po measured upto 24 hrs by LC-MS/MS analysis; assay type: ADME, organism-based; parameters: route oral, dose 10 mg/kg, time <=24; settings: in vivo
[5] = Half life in C57BL/6 mouse at 10 mg/kg, po measured upto 24 hrs by LC-MS/MS analysis; assay type: ADME, organism-based; settings: in vivo
[6] = Oral bioavailability in C57BL/6 mouse at 10 mg/kg measured upto 24 hrs by LC-MS/MS analysis; assay type: ADME, organism-based; settings: in vivo
[7] = molecular target: T2, Low molecular weight phosphotyrosine protein phosphatase (Homo sapiens) (UniProt P24666); assay: Uncompetitive inhibition of recombinant human LMPTP-A using OMFP as substrate by Lineweaver-Burk plot analysis
T2 sequence (whole entry): T1 sequence (P24666 whole entry)
Summary of the method: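 Recombinant human LMPTP-A at 20 nM acting on increasing OMFP concentrations with increasing inhibitor concentrations. Buffer was 50 mM Bis-Tris pH 6.0, 1 mM DTT, 0.01% Triton X-100 at 37°C. Fluorescence read continuously (ex 485/em 525 nm). Rates fitted to Michaelis-Menten and mixed-model inhibition equations and shown as Lineweaver-Burk plots. 3 independent experiments in triplicate.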

[8] = Plasma protein binding in human; assay type: ADME, cell-free
[9] = Plasma protein binding in mouse; assay type: ADME, cell-free
[10] = Microsomal stability in human liver microsomes assessed as parent compound remaining measured after 1 hr; assay type: ADME, Microsome; settings: read-out: Stabilty
[11] = Microsomal stability in mouse liver microsomes assessed as parent compound remaining measured after 1 hr; assay type: ADME, Microsome; settings: read-out: Stabilty
[12] = molecular target: T2, Low molecular weight phosphotyrosine protein phosphatase (Homo sapiens); assay: Inhibition of LMPTP in human HepG2 cells assessed as increase in insulin-stimulated AKT Thr308 phosphorylation at 500 nM preincubated overnight followed by insulin stimulation for 5 mins by Western blotting analysis; assay type: cell-based
Summary of the method: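 HepG2 cells grown in EMEM with 10% FBS plus penicillin/streptomycin. Serum-starved (0.1% FBS) overnight with DMSO or 500 nM compound, then stimulated with 10 nM bovine insulin for 5 min at 37°C with compound still present. Lysates probed by Western blot for pAKT Thr308, normalized to total AKT or GAPDH. 8 independent experiments.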

[13] = test system: Mus musculus; assay: Reversal of high fat diet induced diabetes in B6 mouse assessed as improved glucose tolerance at 30 mg/kg/day, po administered for 2 weeks followed by 13 hrs fasting and measured by IPGTT; assay type: functional, organism-based
Summary of the method: (§1)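 Male C57BL/6 littermates fed 60 kcal% fat chow for 3 months from 1-2 months of age; DIO mice ≥35 g given HFD containing 0.03% w/w compound (about 30 mg/kg/day) or HFD alone for 2 weeks. HFD n=8; treated n=9.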

[14] = test system: Mus musculus; assay: Reversal of high fat diet induced diabetes in B6 mouse assessed as decrease in fasting insulin levels at 30 mg/kg/day, po administered for 2 weeks by ELISA; assay type: functional, organism-based; summary of the method: as §1
[15] = test system: Mus musculus; assay: Reversal of high fat diet induced diabetes in B6 mouse assessed as increase in insulin-stimulated IR tyrosine phosphorylation in liver at 30 mg/kg/day, po administered for 2 weeks by ELISA; assay type: functional, organism-based; summary of the method: as §1
[16] = test system: Mus musculus; assay: Reversal of high fat diet induced diabetes in B6 mouse assessed as increase in insulin-stimulated AKT Thr308 phosphorylation in liver at 30 mg/kg/day, po administered for 2 weeks by Western blotting analysis; assay type: functional, organism-based; summary of the method: as §1

SMILES: Nc1ncn(Cc2c(Cl)cccc2Cl)c2nc(-c3cccc(Cl)c3)nc1-2
IC50 [1]: 380 nM

SMILES: COc1ccccc1-c1nc2c(N)ncn(Cc3c(Cl)cccc3Cl)c-2n1
IC50 [1]: 106 nM

SMILES: Nc1ncn(Cc2c(Cl)cccc2Cl)c2ncnc1-2
IC50 [1]: 239 nM
Vd [2]: 3.01 L/kg
Cmax [3]: 5018 ng/mL
AUC [4]: 18544 ng·h/mL
t1/2 [5]: 4.71 h
F [6]: 66%

SMILES: Nc1ncn(Cc2c(Cl)cccc2Cl)c2nc(-c3ccc(F)cc3)nc1-2
IC50 [1]: 117 nM

SMILES: Cc1ccc(-c2nc3c(N)ncn(Cc4c(Cl)cccc4Cl)c-3n2)cc1
IC50 [1]: 119 nM

SMILES: Nc1ncn(Cc2c(Cl)cccc2Cl)c2nc(-c3cccc(F)c3)nc1-2
IC50 [1]: 239 nM

SMILES: Nc1ncn(Cc2c(Cl)cccc2Cl)c2nc(Cl)nc1-2
IC50 [1]: 27800 nM

SMILES: Nc1ncn(Cc2c(Cl)cccc2Cl)c2nc(-c3ccccc3)nc1-2
IC50 [1]: 104 nM

IC50 [1]: 1930 nM
SMILES: Nc1ncn(Cc2ccccc2Cl)c2ncnc1-2

SMILES: Cc1ccccc1-c1nc2c(N)ncn(Cc3c(Cl)cncc3Cl)c-2n1
IC50 [1]: 6 nM
Vd [2]: 4.04 L/kg
Cmax [3]: 17 ng/mL
AUC [4]: 38 ng·h/mL
t1/2 [5]: 1.55 h
F [6]: 3%

SMILES: Cc1nc2c(N)ncn(Cc3c(Cl)cccc3Cl)c-2n1
IC50 [1]: 306 nM

SMILES: Cc1cccc(-c2nc3c(N)ncn(Cc4c(Cl)cccc4Cl)c-3n2)c1
IC50 [1]: 87 nM

SMILES: Nc1ncn(Cc2c(Cl)cccc2Cl)c2nc(-c3ccc(Cl)cc3)nc1-2
IC50 [1]: 288 nM

SMILES: Nc1ncn(Cc2c(Cl)cccc2Cl)c2nc(Br)nc1-2
IC50 [1]: 17600 nM

SMILES: Cc1ccccc1-c1nc2c(N)ncn(Cc3c(Cl)cccc3Cl)c-2n1
IC50 [1]: 20 nM
inhibition [7]: Active
Vd [2]: 2.75 L/kg
Cmax [3]: 134 ng/mL
AUC [4]: 312 ng·h/mL
t1/2 [5]: 1.35 h
F [6]: 19%

IC50 [1]: 1020 nM
SMILES: Nc1ncn(Cc2ccc(Cl)cc2Cl)c2ncnc1-2

SMILES: N#Cc1ccccc1-c1nc2c(N)ncn(Cc3c(Cl)cccc3Cl)c-2n1
IC50 [1]: 245 nM

IC50 [1]: 18500 nM
SMILES: Nc1ncn(Cc2cccc(Cl)c2)c2ncnc1-2

SMILES: Nc1ncn(Cc2c(Cl)cncc2Cl)c2ncnc1-2
IC50 [1]: 83 nM
Vd [2]: 0.81 L/kg
Cmax [3]: 8220 ng/mL
AUC [4]: 9501 ng·h/mL
t1/2 [5]: 0.71 h
F [6]: 100%
PPB [8]: 88%
PPB [9]: 89%
remaining at 1 h [10]: > 90%
remaining at 1 h [11]: > 90%
inhibition [12]: Active
Activity [13]: Active
Activity [14]: Active
Activity [15]: Active
Activity [16]: Active

IC50 [1]: 3430 nM
SMILES: Cc1cccc(C)c1Cn1cnc(N)c2ncnc1-2

IC50 [1]: 13600 nM
SMILES: Nc1ncn(Cc2ccccc2)c2ncnc1-2 [3-BENZYLADENINE]

SMILES: Nc1ncn(Cc2c(Cl)cccc2Cl)c2nc(-c3ccccc3F)nc1-2
IC50 [1]: 147 nM

IC50 [1]: 19400 nM
SMILES: Nc1ncn(Cc2ccc(Cl)cc2)c2ncnc1-2

SMILES: Nc1ncn(Cc2c(Cl)cccc2Cl)c2nc(-c3ccccc3Cl)nc1-2
IC50 [1]: 171 nM
